Source: ChEMBL document CHEMBL4477200, “Design, Synthesis, and Preclinical Evaluation of 4-Substituted-5-methyl-furo[2,3-d]pyrimidines as Microtubule Targeting Agents That Are Effective against Multidrug Resistant Cancer Cells” (J Med Chem, 2016)
Activity calls are given as the source filed them. No cut-off for these calls is given here.

What was measured:
SK-OV-3 [1] = assay: Antiproliferative activity against multidrug resistant human SKOV3 cells expressing MDR1-M6/6 after 48 hrs by SRB assay; format: functional, cell-based; settings: SK-OV-3, 48 h
Outline: (§1)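 SRB assay; IC50 is the mean of three independent experiments, each run in triplicate. Cells were kept at 37 °C under 5% CO2. HeLa and SK-OV-3 lines (parental and MDR1-M6/6) were grown in Basal Medium Eagle with 10% FBS, 1% GlutaMAX and 50 µg/mL gentamycin. HeLa WTβIII was grown in DMEM with 10% FBS.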

NCI/ADR-RES = assay: Cytotoxicity against human NCI-ADR-RES cells assessed as growth inhibition after 48 hrs by SRB assay; format: functional
SF-295 = assay: Cytotoxicity against human SF295 cells assessed as growth inhibition after 48 hrs by SRB assay; format: functional; settings: SF-295, 48 h
MCF7 = assay: Cytotoxicity against human MCF7 cells assessed as growth inhibition after 48 hrs by SRB assay; format: functional; settings: MCF7, 48 h
HeLa [2] = assay: Relative ratio of IC50 for human HeLa cells expressing wild type beta3 tubulin to IC50 for human HeLa cells; format: functional
NCI-H522 = assay: Cytotoxicity against human NCI-H522 cells assessed as growth inhibition after 48 hrs by SRB assay; format: functional; settings: NCI-H522, 48 h
UACC-62 = assay: Cytotoxicity against human UACC62 cells assessed as growth inhibition after 48 hrs by SRB assay; format: functional; settings: UACC-62, 48 h
MDA-MB-231 = assay: Cytotoxicity against human MDA-MB-231 cells assessed as growth inhibition after 48 hrs by SRB assay; format: functional; settings: MDA-MB-231, 48 h
ACHN = assay: Cytotoxicity against human ACHN cells assessed as growth inhibition after 48 hrs by SRB assay; format: functional
BT-549 = assay: Cytotoxicity against human BT549 cells assessed as growth inhibition after 48 hrs by SRB assay; format: functional; settings: BT-549, 48 h
786-0 = assay: Cytotoxicity against human 786-0 cells assessed as growth inhibition after 48 hrs by SRB assay; format: functional; settings: 786-0, 48 h
HeLa [3] = assay: Antiproliferative activity against multidrug resistant human HeLa cells expressing wild type beta3 tubulin after 48 hrs by SRB assay; format: functional, cell-based; outline: as §1
DU-145 = assay: Cytotoxicity against human DU145 cells assessed as growth inhibition after 48 hrs by SRB assay; format: functional; settings: DU-145, 48 h
OVCAR-3 = assay: Cytotoxicity against human OVCAR3 cells assessed as growth inhibition after 48 hrs by SRB assay; format: functional; settings: OVCAR-3, 48 h
HOP-62 = assay: Cytotoxicity against human HOP62 cells assessed as growth inhibition after 48 hrs by SRB assay; format: functional; settings: HOP-62, 48 h
Tubulin = Tubulin (Bos taurus, UniProt Q6B856+Q862L2+Q862F3); assay: Inhibition of tubulin assembly in bovine brain […] assessed as reduction in turbidity increase preincubated for 15 mins followed by GTP addition measured for 20 mins by spectrophotometric analysis
Outline: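 Purified bovine brain tubulin, 1.0 mg/mL (10 µM), was preincubated 15 min at 30 °C in 0.8 M monosodium glutamate (pH 6.6) with compound and 4% DMSO. Mixtures were chilled and 0.4 mM GTP added. Turbidity was followed for 20 min at 30 °C. IC50 is the concentration halving the turbidity increase, interpolated between tested concentrations.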

LOX IMVI = assay: Cytotoxicity against human LOXIMVI cells assessed as growth inhibition after 48 hrs by SRB assay; format: functional
Tubulin (Bos taurus) = Tubulin (Bos taurus) (UniProt Q6B856+Q862L2+Q862F3); assay: Displacement of [3H]colchicine from tubulin in bovine brain homogenate at 1 uM incubated for 10 mins by DEAE-cellulose filter assay; format: tissue-based
SF-539 = assay: Cytotoxicity against human SF539 cells assessed as growth inhibition after 48 hrs by SRB assay; format: functional; settings: SF-539, 48 h
OVCAR-4 = assay: Cytotoxicity against human OVCAR4 cells assessed as growth inhibition after 48 hrs by SRB assay; format: functional; settings: OVCAR-4, 48 h
SF-268 = assay: Cytotoxicity against human SF268 cells assessed as growth inhibition after 48 hrs by SRB assay; format: functional; settings: SF-268, 48 h
SK-OV-3 [4] = assay: Cytotoxicity against human SKOV3 cells assessed as growth inhibition after 48 hrs by SRB assay; format: functional, cell-based; settings: SK-OV-3, 48 h; outline: as §1
NCI-H460 = assay: Cytotoxicity against human NCI-H460 cells assessed as growth inhibition after 48 hrs by SRB assay; format: functional; settings: NCI-H460, 48 h
[5] = tested on: Tubulin (Rattus norvegicus); assay: Induction of microtubule depolymerization in rat A10 cells at 2 times EC50 incubated for 18 hrs by indirect immunofluorescence analysis
MDA-MB-435 = assay: Cytotoxicity against human MDA-MB-435 cells assessed as growth inhibition after 48 hrs by SRB assay; format: functional, cell-based
CCRF-CEM = assay: Cytotoxicity against human CCRF-CEM cells assessed as growth inhibition after 48 hrs by SRB assay; format: functional
Tubulin (Homo sapiens) = Tubulin (Homo sapiens) (UniProt P68371+Q9H4B7+P0DPH7+P68366+Q13509+Q71U36+P04350+Q3ZCM7+P07437+P68363+Q9BQE3+Q6PEY2+Q13885+Q9BVA1+Q9BUF5); assay: Induction of microtubule disruption in human HeLa cells assessed as multipolarization of spindle at 5 times IC50 incubated for 18 hrs by indirect immunofluorescence analysis relative to vehicle-treated control; format: cell-based
Outline: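 Mitotic spindles and microtubules were imaged by indirect immunofluorescence with a β-tubulin antibody and compared with vehicle-treated cells.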

Hs-578T = assay: Cytotoxicity against human Hs 578T cells assessed as growth inhibition after 48 hrs by SRB assay; format: functional

## COc1ccc(N(C)c2ncnc3occ(C)c23)cc1
SK-OV-3 [1]
  IC50: 8.4 nM
NCI/ADR-RES
  GI50: < 10 nM
SF-295
  GI50: < 10 nM
MCF7
  GI50: < 10 nM
HeLa [2]
  Ratio IC50: 0.9
NCI-H522
  GI50: < 10 nM
UACC-62
  GI50: 29.6 nM
MDA-MB-231
  GI50: < 10 nM
ACHN
  GI50: 22.5 nM
BT-549
  GI50: 59.6 nM
786-0
  GI50: < 10 nM
HeLa [3]
  IC50: 8.1 nM
DU-145
  GI50: < 10 nM
OVCAR-3
  GI50: < 10 nM
HOP-62
  GI50: 18.4 nM
Tubulin
  IC50: 3300 nM
LOX IMVI
  GI50: < 10 nM
Tubulin (Bos taurus)
  inhibition: 71%
SF-539
  GI50: < 10 nM
OVCAR-4
  GI50: < 10 nM
SF-268
  GI50: 10.1 nM
SK-OV-3 [4]
  GI50: < 10 nM
  IC50: 7.7 nM
NCI-H460
  GI50: < 10 nM
[5]
  Activity: Active
MDA-MB-435
  GI50: <10 nM
CCRF-CEM
  GI50: < 10 nM
Tubulin (Homo sapiens)
  Activity: Active
Hs-578T
  GI50: < 10 nM
